In publication PMC11656380 (ACS Omega, 2024):
Entries after “also recorded” stand apart in the source; their conditions may differ.

Legend:
[1] = test system: HPB-ALL cells; assay: Proliferation, total cell count over 3 days; assay type: cell-based, human; settings: 15 μM DAPT, 100 μM Tat-Ram13 or 100 μM Tat-mRam13
[2] = test system: PARP-1 in CCRF-CEM cells; assay: Western blot of PARP-1 cleavage; assay type: cell-based, human; settings: 100 μM Tat-Ram13 or 30 μM etoposide
Method in brief: (§1)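 CCRF-CEM cells (1×10^6) were treated with 100 μM test peptide, or with etoposide, for the indicated time. Cells were washed in ice-cold PBS and lysed in RIPA buffer with protease inhibitors. Lysate (25 μg) was run on SDS-PAGE and blotted to PVDF, then blocked in 5% skim milk/PBS-0.1% Tween 20 for 30 min. Primary antibodies (1:1000; β-actin 1:10,000) were applied overnight at 4 °C, then HRP secondary for 1 h at 4 °C, with chemiluminescent detection.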

[3] = test system: CCRF-CEM cells; assay: HMGB1 release, Western blot; assay type: cell-based, human; settings: Western blot of supernatant and pellet, etoposide 24 h
[4] = test system: CCRF-CEM cells; assay: Time course of cell death, trypan blue exclusion assay; assay type: cell-based, human; settings: up to 24 h
Method in brief: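 CCRF-CEM cells in complete RPMI-1640 (10% fetal calf serum, 5% CO2) were exposed to test peptide, control peptide or etoposide at the indicated concentrations, sampled over up to 24 h, and scored for viable cells by trypan blue exclusion.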

[5] = test system: caspase-3 in CCRF-CEM cells; assay: Western blot of caspase-3 cleavage; assay type: cell-based, human; settings: 100 μM Tat-Ram13 or 30 μM etoposide
Method in brief: as §1

[6] = test system: CCRF-CEM cells; assay: Cell morphology, phase-contrast and DNA; assay type: cell-based, human; settings: 100 μM Tat-Ram13 or 30 μM etoposide, 24 h
Method in brief: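 Cells were seeded at 5×10^5 per well in glass-bottom dishes and incubated with or without test compound. They were then stained with Hoechst 33342 for 10 min and imaged by fluorescence or confocal microscopy.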

[7] = test system: interactions between NICD and CSL; settings: human cell lysates; cited from earlier work
[8] = test system: CCRF-CEM cells; assay: WST-8 cell viability assay; assay type: cell-based, human; settings: CCRF-CEM (Figure 7B)
Method in brief: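 Cells at 5×10^4 cells/100 μL in complete medium (RPMI-1640, 10% fetal calf serum, 10 U/mL penicillin G, 10 μg/mL streptomycin) were exposed to various concentrations of test peptide in a 5% CO2 incubator for 24 h. WST-8 was added, and absorbance at 450 nm was read 1–2 h later. Viability was relative to an HBSS-added control (100%). Data are means ± SD.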

Q: For `C[C@H](NC(=O)Cc1cc(F)cc(F)c1)C(=O)N[C@H](C(=O)OC(C)(C)C)c1ccccc1` [DAPT], which “cell proliferation (total cell count)” value [1] is on record?
A: significant reduction in proliferation

Q: What does the source list for `COc1cc([C@@H]2c3cc4c(cc3[C@@H](O[C@@H]3O[C@@H]5CO[C@@H](C)O[C@H]5[C@H](O)[C@H]3O)[C@H]3COC(=O)[C@H]23)OCO4)cc(OC)c1O` [etoposide]?
A: cleavage of PARP-1 fragments (89 kDa) [2]: as etoposide did; HMGB1 release into the culture supernatant [3]: released very little HMGB1; time course of cell death [4]: occurred more slowly; caspase-3 cleavage [5]: did produce the cleaved fragment; cell morphology [6]: membrane blebbing and DNA fragmentation

Q: Which results are given for RRQHGQLWFPEGF [Ram13]?
A: disruption of NICD-CSL interaction [7]: effectively disrupted interactions between NICD and CSL; cytotoxicity, role of the cell-penetrating part [8]: inactive; also recorded: lost its cytotoxicity
